Reference: ChEMBL document CHEMBL2046381, “Defining the mechanism of action and enzymatic selectivity of psammaplin A against its epigenetic targets” (J Med Chem, 2012)

Legend:
Histone deacetylase 1 = Histone deacetylase 1 (Homo sapiens, UniProt Q13547); assay: Inhibition of human recombinant HDAC1 using Boc-lys(Ac)-AMC as substrate preincubated for 20 mins with substrate measured after 60 mins by fluorescence analysis
[1] = Growth inhibition of human WI38 cells after 96 hrs by sulphorhodamine B assay; type: cell-based; details: WI-38 cells
Summary of the method: (§1)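 SRB growth assay; MCF7 and WI38 seeded 4000 cells/well, A549 2000 cells/well, attached overnight, then exposed to freshly made drug solutions (0.1 to 50 μM) for 96 h. Fixed with cold 10% TCA, stained with 0.4% SRB; absorbance at 540 nm as percent of untreated control, IC50 from mean absorbance.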

A549 = assay: Growth inhibition of human A549 cells after 96 hrs by sulphorhodamine B assay; type: functional; details: A549, 96 h; summary of the method: as §1
[2] = molecular target: T1, Histone deacetylase-like amidohydrolase (Alcaligenes sp. (strain DSM 11172) (Bordetella sp. (strain FB188)), UniProt Q70I53); assay: Inhibition of Bordetella sp. (strain FB188) N-terminus His-tagged HDAH expressed in Escherichia coli BL21 (DE3); parameters: species or system Alcaligenaceae bacterium FB188
T1 sequence (Q70I53 whole entry): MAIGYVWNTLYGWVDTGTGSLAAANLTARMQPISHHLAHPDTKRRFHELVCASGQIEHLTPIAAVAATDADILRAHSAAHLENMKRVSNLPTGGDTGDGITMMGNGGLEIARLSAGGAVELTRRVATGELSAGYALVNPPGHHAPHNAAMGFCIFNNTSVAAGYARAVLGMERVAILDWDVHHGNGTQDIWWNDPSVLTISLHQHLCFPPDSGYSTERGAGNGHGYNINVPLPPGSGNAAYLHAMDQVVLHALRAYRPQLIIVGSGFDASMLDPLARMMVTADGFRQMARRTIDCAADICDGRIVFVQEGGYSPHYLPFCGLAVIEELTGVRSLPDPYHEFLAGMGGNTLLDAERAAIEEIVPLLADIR
Summary of the method: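 Recombinant N-terminal His6-tagged HDAH from Bordetella strain FB188, expressed in E. coli BL21, purified on zinc-loaded His-Trap column, eluted with 500 mM imidazole, dialyzed into assay buffer (>98% pure by SDS-PAGE). Tested directly against compounds; thiols generated in situ from disulfides with TCEP.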

Histone deacetylase 7 = molecular target: T2, Histone deacetylase 7 (Homo sapiens, UniProt Q8WUI4); assay: Inhibition of human recombinant HDAC7 using Boc-lys(Ac)-AMC as substrate preincubated for 20 mins with substrate measured after 60 mins by fluorescence analysis
T2 sequence (Q8WUI4 whole entry): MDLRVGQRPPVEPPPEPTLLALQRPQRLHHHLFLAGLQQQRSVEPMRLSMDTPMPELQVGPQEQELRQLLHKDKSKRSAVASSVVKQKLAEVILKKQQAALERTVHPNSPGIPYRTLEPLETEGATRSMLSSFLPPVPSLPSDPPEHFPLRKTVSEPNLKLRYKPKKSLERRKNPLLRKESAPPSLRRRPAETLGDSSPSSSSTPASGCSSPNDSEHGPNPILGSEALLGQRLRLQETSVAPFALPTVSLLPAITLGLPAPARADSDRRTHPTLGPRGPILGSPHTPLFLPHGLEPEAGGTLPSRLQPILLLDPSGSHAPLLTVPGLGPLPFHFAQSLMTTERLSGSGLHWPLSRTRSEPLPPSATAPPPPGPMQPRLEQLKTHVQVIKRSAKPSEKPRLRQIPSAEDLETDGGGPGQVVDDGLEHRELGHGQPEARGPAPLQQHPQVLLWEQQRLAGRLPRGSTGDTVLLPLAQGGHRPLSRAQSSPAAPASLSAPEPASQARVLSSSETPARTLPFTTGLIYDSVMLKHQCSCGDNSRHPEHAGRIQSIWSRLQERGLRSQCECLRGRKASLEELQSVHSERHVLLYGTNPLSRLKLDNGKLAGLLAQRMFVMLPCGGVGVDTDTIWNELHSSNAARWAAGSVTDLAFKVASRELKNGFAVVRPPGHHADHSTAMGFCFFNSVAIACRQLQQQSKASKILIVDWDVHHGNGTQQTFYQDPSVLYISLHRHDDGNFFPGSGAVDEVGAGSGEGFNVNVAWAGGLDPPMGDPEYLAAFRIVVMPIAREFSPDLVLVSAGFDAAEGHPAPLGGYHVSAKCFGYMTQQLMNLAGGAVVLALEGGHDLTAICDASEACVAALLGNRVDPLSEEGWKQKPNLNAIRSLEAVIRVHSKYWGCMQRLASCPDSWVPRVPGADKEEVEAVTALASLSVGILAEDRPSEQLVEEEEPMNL

Chain of Histone deacetylase 1 (Q13547 whole entry): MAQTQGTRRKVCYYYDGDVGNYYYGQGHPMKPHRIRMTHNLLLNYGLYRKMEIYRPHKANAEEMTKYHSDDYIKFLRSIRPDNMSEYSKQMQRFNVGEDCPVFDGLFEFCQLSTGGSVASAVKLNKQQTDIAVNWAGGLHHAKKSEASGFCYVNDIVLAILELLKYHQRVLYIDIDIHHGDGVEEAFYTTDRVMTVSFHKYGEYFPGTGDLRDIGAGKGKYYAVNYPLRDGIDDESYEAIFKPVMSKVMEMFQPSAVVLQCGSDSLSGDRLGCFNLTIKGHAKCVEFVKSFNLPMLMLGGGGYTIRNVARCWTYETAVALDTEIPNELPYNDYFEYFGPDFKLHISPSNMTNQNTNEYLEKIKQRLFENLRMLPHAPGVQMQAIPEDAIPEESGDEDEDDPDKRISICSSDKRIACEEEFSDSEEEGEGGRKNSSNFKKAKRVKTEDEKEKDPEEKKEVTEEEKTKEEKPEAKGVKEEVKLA

IC50 (Histone deacetylase 1): 0.005 µM | GI50 (A549): 33.4 µM | IC50 [2]: 32 µM | IC50 (Histone deacetylase 7): 45 µM
Structure (SMILES): N/N=C(\Cc1ccc(O)c(Br)c1)C(=O)NCCS
GI50 at 96 h [1]: 37.2 µM
